The record followed here is ChEMBL document CHEMBL2086341, “COX inhibitors Indomethacin and Sulindac derivatives as antiproliferative agents: synthesis, biological evaluation, and mechanism investigation” (Eur J Med Chem, 2012).

Data set [1] concerns HT-29. The data set can be described thus: Antiproliferative activity against human HT-29 cells after 72 hrs by MTT assay. The class given is functional, cell-based. An outline of the steps:
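HT29 colon cells grown in RPMI 1640 with 10% FBS, 2 mmol/l glutamine, 1 mmol/l pyruvate and penicillin-streptomycin at 37 °C, 5% CO2. Cells seeded at 4000/well and attached for 24 h. Treated 72 h with 1000 to 0.32 µM (5-fold dilutions), final DMSO <0.1%; DMSO vehicle controls. MTT 0.5 mg/ml for 2 h, solubilized in DMSO, A570 read. Run in quadruplicate.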
In general terms: Tetrazolium dyes change colour on reduction, which living cells bring about.

Data set [2] concerns SK-BR-3. The data set can be described thus: Antiproliferative activity against human SKBR3 cells after 72 hrs by MTT assay. It counts as functional, cell-based. To be noted: SK-BR-3, 72 h.
Data set [3] has as its system NCI-H292. The data set can be described thus: Antiproliferative activity against human NCI-H292 cells after 72 hrs by MTT assay. Particulars: NCI-H292, 72 h. It counts as functional, cell-based.
The test system of data set [4] is NCI-H522. The data set can be described thus: Antiproliferative activity against human NCI-H522 cells after 72 hrs by MTT assay. The class given is functional, cell-based. To be noted: NCI-H522, 72 h.
The nature of data set [5]: Antiproliferative activity against human MDA468 cells after 72 hrs by MTT assay. It counts as functional, cell-based. To be noted: MDA-MB-468, 72 h.
The test system of data set [6] is MCF7. The data set can be described thus: Antiproliferative activity against human MCF7 cells after 72 hrs by MTT assay. Particulars: MCF7, 72 h. It counts as functional, cell-based.
Data set [7] relates to IMR-90. The data set can be described thus: Cytotoxicity against human IMR90 cells after 72 hrs by MTT assay. The class given is cell-based. To be noted: IMR-90, 72 h.
For data set [8], the species on record is Bos taurus. The data set can be described thus: Inhibition of bovine tubulin polymerization at 25 uM using microtubule-associated protein rich tubulin measured for 20 mins by spectrophotometry. An outline of the steps:
(§1)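 Bovine brain MAP-rich tubulin at 2 mg/ml in 80 mM PIPES pH 6.9, 2 mM MgCl2, 0.5 mM EGTA, 5% glycerol. Mixed with compound in DMSO or DMSO control at 37 °C. Polymerization started with GTP (2 µl of 1 mM stock) and followed as absorbance at 340 nm over 20 min.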

The species named for data set [9] is Bos taurus. The data set can be described thus: Inhibition of bovine tubulin polymerization using microtubule-associated protein rich tubulin measured for 20 mins by spectrophotometry. The gist of the method: as §1
The species named for data set [10] is Bos taurus. The data set can be described thus: Inhibition of bovine tubulin polymerization at 8 uM using microtubule-associated protein rich tubulin at 10 mins by spectrophotometry relative to control. An outline of the steps:
as §1

The species named for data set [11] is Bos taurus. The data set can be described thus: Inhibition of bovine tubulin polymerization at 10 uM using microtubule-associated protein rich tubulin at 10 mins by spectrophotometry relative to control. An outline of the steps: as §1
The species entered for data set [12] is Bos taurus. The data set can be described thus: Induction of bovine tubulin polymerization at 2 uM using microtubule-associated protein rich tubulin measured for 20 mins by spectrophotometry. An outline of the steps: as §1
Data set [13] is filed under the species Bos taurus. The data set can be described thus: Induction of bovine tubulin polymerization at 5 uM using microtubule-associated protein rich tubulin measured for 20 mins by spectrophotometry. The gist of the method: as §1
The nature of data set [14]: Solubility of the compound in RPMI 1640 cell culture medium. The class given is physicochemical.
Setting [15] is: Homo sapiens, HT-29, 72 h, read-out: IC50.

The source made the active and inactive calls. The rule behind the calls is not given here.

By IC50 is commonly meant the concentration that inhibits the measured activity by half. Take `CCCCCCCCNC(=O)CC1=C(C)/C(=C/c2ccc([S+](C)[O-])cc2)c2ccc(F)cc21` (stereo not drawn): the IC50 in data set [1] (setting [15]) is 307 µM.

Turning to `CC1=C(CC(=O)NCCN(C)C)c2cc(F)ccc2/C1=C\c1ccc2ccccc2c1`, the IC50 in data set [1] (setting [15]) came out at 271 µM.

Take `CC1=C(CC(=O)NCCN(C)C)c2cc(F)ccc2/C1=C\c1ccc([S+](C)[O-])cc1` (stereo not drawn): the IC50 in [1] (setting [15]) stood at 47 µM.

In the case of `COc1cc(/C=C2/C(C)=C(CC(=O)NCCN(C)C)c3cc(F)ccc32)cc(OC)c1OC`, in data set [1] (setting [15]), the IC50 was 140 µM.

What is called inhibition is the share of the control response that was lost under treatment. For `COc1ccc2c(c1)c(CC(=O)NCCN(C)C)c(C)n2C(=O)c1cc(OC)c(OC)c(OC)c1`, the IC50 was 2.7 µM in data set [1] (setting [15]); 4.63 µM in data set [2]; 0.51 µM in data set [3]; 3 µM in data set [4]; 2870 nM in data set [5]; 0.9 µM in data set [6]. The compound further returned an IC50 in data set [7] of 17.2 µM. Moreover, the inhibition entry in data set [8] is “Active”. Besides, the inhibition result is “Dose-dependent effect” in [9], 20% in [10] and 56% in data set [11]. The result in data set [12] and in data set [13] was Active.

As for `COc1cccc(NC(=O)Cc2c(C)n(C(=O)c3ccc(Cl)cc3)c3ccc(OC)cc23)c1`, the IC50 in data set [1] (setting [15]) was found to be 1190 µM.

Take `COc1ccc2c(c1)c(CC(=O)NCCN1CCCCC1)c(C)n2C(=O)c1ccc(Cl)cc1`: in data set [1] (setting [15]), the half-inhibitory concentration (IC50) came to 277 µM.

Regarding `CC1=C(CC(=O)O)c2cc(F)ccc2/C1=C\c1ccc([S+](C)[O-])cc1` (stereo not drawn) [SULINDAC], the IC50 in data set [1] (setting [15]) was determined as 1730 µM.

As to `COc1ccc2c(c1)c(CC(=O)Nc1ccccc1OC)c(C)n2C(=O)c1ccc(Cl)cc1`, the IC50 in data set [1] (setting [15]) was determined as 1120 µM.

For the compound `COc1ccc2c(c1)c(CC(=O)NCCN(C)C)c(C)n2S(=O)(=O)c1ccccc1`, the IC50 was found to be 7.7 µM in data set [1] (setting [15]); 6.39 µM in [2]; 4.85 µM in data set [3]; 14.1 µM in [4]; 15900 nM in data set [5]; 4.88 µM in [6]. This compound yielded a 50% inhibitory concentration (IC50) in [7] of 18.7 µM. For the same compound, the inhibition result in [8] is “Active”.

As to `COc1ccc2c(c1)c(CC(=O)NCCN(C)C)c(C)n2C(=O)c1ccc2ccccc2c1`, the IC50 in [1] (setting [15]) was found to be 29 µM.

As for `CC1=C(CC(=O)NCCN2CCCC2)c2cc(F)ccc2/C1=C\c1ccc([S+](C)[O-])cc1` (stereo not drawn), the IC50 in data set [1] (setting [15]) was determined as 52 µM.

As for `COc1ccc2c(c1)c(CC(=O)NCc1ccc(CNC(=O)Cc3c(C)n(C(=O)c4ccc(Cl)cc4)c4ccc(OC)cc34)cc1)c(C)n2C(=O)c1ccc(Cl)cc1`, in data set [1] (ht-29), the IC50 entry is “ND(Insoluble)”. Further, the solubility result in data set [14] was “Insoluble”.

As to `CC1=C(CC(=O)NCCC(C)C)c2cc(F)ccc2/C1=C\c1ccc([S+](C)[O-])cc1` (stereo not drawn), in data set [1] (setting [15]), the IC50 came out at 1430 µM.

`COc1ccc(NC(=O)CC2=C(C)/C(=C/c3ccc([S+](C)[O-])cc3)c3ccc(F)cc32)cc1` (stereo not drawn): in data set [1] (setting [15]), the IC50 amounted to 2540 µM.

For `CCCCCC(C)NC(=O)CC1=C(C)/C(=C/c2ccc([S+](C)[O-])cc2)c2ccc(F)cc21` (stereo not drawn), in [1] (setting [15]), the IC50 came to 2140 µM.

Turning to `CSc1ccc(/C=C2/C(C)=C(CC(=O)NCCN(C)C)c3cc(F)ccc32)cc1`, in [1] (setting [15]), the IC50 was 11.3 µM.

Take `COc1ccc2c(c1)c(CC(=O)NCCN(C)C)c(C)n2C(=O)c1ccc(Br)cc1`: the IC50 in [1] (setting [15]) is 13.5 µM; in data set [2] it was 4.81 µM; in data set [3] it was 3.47 µM; in data set [4], 10.6 µM; in data set [5], 2910 nM; in [6] it was 9.53 µM. Moreover, the IC50 in [7] was found to be 41.7 µM. The inhibition entry in data set [8] is “Active”.

Take `COc1ccc(/C=C2/C(C)=C(CC(=O)NCCN(C)C)c3cc(F)ccc32)cc1`: the half-maximal inhibitory concentration (IC50) in [1] (setting [15]) stood at 20 µM.

On to `COc1ccc2c(c1)c(CC(=O)NCCN1CCOCC1)c(C)n2C(=O)c1ccc(OC)c(OC)c1`, for which the IC50 result in data set [1] (ht-29) is recorded as “ND(Insoluble)”. Moreover, the solubility result in data set [14] is “Insoluble”.

`COc1ccc2c(c1)c(CC(=O)NCCCCCNC(=O)Cc1c(C)n(C(=O)c3ccc(Cl)cc3)c3ccc(OC)cc13)c(C)n2C(=O)c1ccc(Cl)cc1`: the IC50 in data set [1] (setting [15]) stood at 110 µM.

`COc1ccc2c(c1)c(CC(=O)O)c(C)n2C(=O)c1ccc(Cl)cc1` [INDOMETHACIN]: the IC50 in data set [1] (setting [15]) came out at 1050 µM.

Turning to `COc1ccc(C(=O)n2c(C)c(CC(=O)NCCN(C)C)c3cc(OC)ccc32)cc1`, in data set [1] (setting [15]), the IC50 is 17.8 µM.

With `COc1ccc2c(c1)c(CC(=O)Nc1ccc(I)cc1)c(C)n2C(=O)c1ccc(Cl)cc1`, the IC50 in data set [1] (setting [15]) is 52 µM.

Regarding `CC1=C(CC(=O)NCCCN(C)C)c2cc(F)ccc2/C1=C\c1ccc([S+](C)[O-])cc1` (stereo not drawn), the IC50 in [1] (setting [15]) is 465 µM.

`CCCCCCNC(=O)Cc1c(C)n(C(=O)c2ccc(Cl)cc2)c2ccc(OC)cc12`: the half-inhibitory concentration (IC50) in data set [1] (setting [15]) stood at 1330 µM.

Consider `CCCCCCNC(=O)CC1=C(C)/C(=C/c2ccc([S+](C)[O-])cc2)c2ccc(F)cc21` (stereo not drawn), for which the IC50 in data set [1] (setting [15]) was 53 µM.

Regarding `COc1ccc2c(c1)c(CC(=O)Nc1ccc(Cl)cc1)c(C)n2C(=O)c1ccc(Cl)cc1`, the IC50 in data set [1] (setting [15]) is 68 µM.

With `CC1=C(CC(=O)Nc2ccc(C#N)cc2)c2cc(F)ccc2/C1=C\c1ccc([S+](C)[O-])cc1` (stereo not drawn), the half-maximal inhibitory concentration (IC50) in data set [1] (setting [15]) stood at 2580 µM.

On to `COc1ccc2c(c1)c(CC(=O)NCCN1CCCC1)c(C)n2C(=O)c1ccc(Cl)cc1`, for which the 50% inhibitory concentration (IC50) in [1] (setting [15]) came to 38 µM.

As to `COc1ccc2c(c1)c(CC(=O)NCCN1CCCC1)c(C)n2C(=O)c1cc(OC)c(OC)c(OC)c1`, the IC50 in [1] (setting [15]) is 34 µM.

Turning to `COc1ccc2c(c1)c(CC(=O)NCCN(C)C)c(C)n2C(=O)c1ccc(Cl)cc1`, the IC50 in data set [1] (setting [15]) is 170 µM.

`CC1=C(CC(=O)Nc2ccc(Cl)cc2)c2cc(F)ccc2/C1=C\c1ccc([S+](C)[O-])cc1` (stereo not drawn): the IC50 in data set [1] (setting [15]) was 1700 µM.

Regarding `COc1ccc2c(c1)c(CC(=O)NCCN1CCOCC1)c(C)n2C(=O)c1cc(OC)c(OC)c(OC)c1`, the IC50 in [1] (setting [15]) worked out at 611 µM.

Take `COc1ccc2c(c1)c(CC(=O)NCCN1CCOCC1)c(C)n2C(=O)c1ccc(Br)cc1`: the IC50 result in data set [1] (ht-29) is given as “ND(Insoluble)”. For the same compound, the solubility result in data set [14] is “Insoluble”.

With `CCCCNC(=O)CC1=C(C)/C(=C/c2ccc([S+](C)[O-])cc2)c2ccc(F)cc21` (stereo not drawn), the IC50 in data set [1] (setting [15]) was 124 µM.

Turning to `COc1ccc2c(c1)c(CC(=O)NCCN(C)C)c(C)n2C(=O)c1ccc(OC)c(OC)c1`, the IC50 in data set [1] (setting [15]) was 44 µM.

In the case of `CC1=C(CC(=O)NCCN(C)C)c2cc(F)ccc2/C1=C\c1ccc(Cl)cc1`, the IC50 in data set [1] (setting [15]) was determined as 12.4 µM.

For the compound `CC1=C(CC(=O)NCCN(C)C)c2cc(F)ccc2/C1=C\c1ccc(Br)cc1`, the IC50 in data set [1] (setting [15]) came to 20 µM.
